Experimental data from ChEMBL document CHEMBL4689842, “EUbOPEN Chemogenomics Library wave 1” (2021).
“And” between values parts separate entries of the source, which are not always exact repeats. Equal values may be shown once.

Test system: U2OS
Assay: Multiplex assay against U2OS
Assay type: toxicity, cell-based
Conditions: human
In short: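 Values for tubulin, mitochondrial-mass and membrane-permeability phenotypes are per cents of cells with healthy nuclei. These cells were identified by CellPathfinder machine-learning gating of live cells that had been stained at seeding with Hoechst33342, BioTracker Green Microtubule Cytoskeleton Dye, MitoTracker Red and Annexin V Alexa Fluor 680 and imaged on a CQ1 microscope at 37°C and 5% CO2 after compound addition. The gating first set Hoechst high-intensity objects apart from normal cells, then split normal cells into healthy, pyknosed or fragmented nuclei, and pyknosed cells into mitotic or apoptotic.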

[1] = 12 h, 1 µM, compound concentration 1 uM, replicate 1
[2] = 12 h, 1 µM, compound concentration 1 uM, replicate 2
[3] = 12 h, 10 µM, compound concentration 10 uM, replicate 1
[4] = 12 h, 10 µM, compound concentration 10 uM, replicate 2
[5] = 24 h, 1 µM, compound concentration 1 uM, replicate 1
[6] = 24 h, 1 µM, compound concentration 1 uM, replicate 2
[7] = 24 h, 10 µM, compound concentration 10 uM, replicate 1
[8] = 24 h, 10 µM, compound concentration 10 uM, replicate 2
[9] = 48 h, 10 µM, compound concentration 10 uM, replicate 1
[10] = 48 h, 10 µM, compound concentration 10 uM, replicate 2

C[C@@]1(C(=O)Nc2ccc(F)nc2)CCCN1c1nc(Nc2cc(C3CC3)n[nH]2)c2cccn2n1 [BMS-754807]
Population Apoptotic (%) [1]: 25%
Population Fragmented Nuclei (%) [1]: 8%
Population Healthy Nuclei (%) [1]: 75%
Population Hoechst High Intensity Objects (%) [1]: 4%
Population Membrane Permeable-Phenotype (%) [1]: 61%
Population Mitochondria Different-Phenotype (%) [1]: 10%
Population Mitotic Cells (%) [1]: 74%
Population Normal (%) [1]: 95%
Population Pyknosed Nuclei (%) [1]: 15%
Population Tubulin-Different-Phenotype (%) [1]: 78%
Total Cell Count [1]: 181
Population Apoptotic (%) [2]: 16%
Population Fragmented Nuclei (%) [2]: 36%
Population Healthy Nuclei (%) [2]: 56%
Population Hoechst High Intensity Objects (%) [2]: 27%
Population Membrane Permeable-Phenotype (%) [2]: 45%
Population Mitochondria Different-Phenotype (%) [2]: 25%
Population Mitotic Cells (%) [2]: 83%
Population Normal (%) [2]: 72%
Population Pyknosed Nuclei (%) [2]: 7%
Population Tubulin-Different-Phenotype (%) [2]: 62%
Total Cell Count [2]: 117
Population Apoptotic (%) [3]: 41% and 56%
Population Fragmented Nuclei (%) [3]: 10% and 4%
Population Healthy Nuclei (%) [3]: 65% and 86%
Population Hoechst High Intensity Objects (%) [3]: 6% and 2%
Population Membrane Permeable-Phenotype (%) [3]: 6% and 9%
Population Mitochondria Different-Phenotype (%) [3]: 71% and 27%
Population Mitotic Cells (%) [3]: 58% and 43%
Population Normal (%) [3]: 93% and 97%
Population Pyknosed Nuclei (%) [3]: 24% and 8%
Total Cell Count [3]: 191 and 183
Population Apoptotic (%) [4]: 33%
Population Fragmented Nuclei (%) [4]: 15% and 11%
Population Healthy Nuclei (%) [4]: 58% and 80%
Population Hoechst High Intensity Objects (%) [4]: 13% and 9%
Population Membrane Permeable-Phenotype (%) [4]: 22% and 16%
Population Mitochondria Different-Phenotype (%) [4]: 70% and 40%
Population Mitotic Cells (%) [4]: 66%
Population Normal (%) [4]: 86% and 90%
Total Cell Count [4]: 53 and 85
Population Apoptotic (%) [5]: 38%
Population Fragmented Nuclei (%) [5]: 15%
Population Healthy Nuclei (%) [5]: 60%
Population Hoechst High Intensity Objects (%) [5]: 4%
Population Membrane Permeable-Phenotype (%) [5]: 63%
Population Mitochondria Different-Phenotype (%) [5]: 32%
Population Mitotic Cells (%) [5]: 61%
Population Normal (%) [5]: 95%
Population Pyknosed Nuclei (%) [5]: 24%
Population Tubulin-Different-Phenotype (%) [5]: 78%
Total Cell Count [5]: 181
Population Apoptotic (%) [6]: 40%
Population Fragmented Nuclei (%) [6]: 41%
Population Healthy Nuclei (%) [6]: 47%
Population Hoechst High Intensity Objects (%) [6]: 20%
Population Membrane Permeable-Phenotype (%) [6]: 41%
Population Mitochondria Different-Phenotype (%) [6]: 30%
Population Mitotic Cells (%) [6]: 60%
Population Normal (%) [6]: 79%
Population Pyknosed Nuclei (%) [6]: 10%
Population Tubulin-Different-Phenotype (%) [6]: 51%
Total Cell Count [6]: 114
Population Apoptotic (%) [7]: 28% and 49%
Population Fragmented Nuclei (%) [7]: 11% and 15%
Population Healthy Nuclei (%) [7]: 76% and 54%
Population Hoechst High Intensity Objects (%) [7]: 5% and 8%
Population Membrane Permeable-Phenotype (%) [7]: 11% and 8%
Population Mitochondria Different-Phenotype (%) [7]: 51% and 74%
Population Mitotic Cells (%) [7]: 71% and 50%
Population Normal (%) [7]: 94% and 91%
Population Pyknosed Nuclei (%) [7]: 11% and 30%
Total Cell Count [7]: 187 and 184
Population Fragmented Nuclei (%) [8]: 17% and 12%
Population Healthy Nuclei (%) [8]: 47% and 74%
Population Hoechst High Intensity Objects (%) [8]: 9% and 11%
Population Membrane Permeable-Phenotype (%) [8]: 22%
Population Mitochondria Different-Phenotype (%) [8]: 59% and 45%
Population Mitotic Cells (%) [8]: 62% and 90%
Population Normal (%) [8]: 90% and 88%
Population Pyknosed Nuclei (%) [8]: 34% and 12%
Population Tubulin-Different-Phenotype (%) [8]: 77% and 28%
Total Cell Count [8]: 51 and 89
Population Apoptotic (%) [9]: 72%
Population Fragmented Nuclei (%) [9]: 26%
Population Healthy Nuclei (%) [9]: 21%
Population Hoechst High Intensity Objects (%) [9]: 11%
Population Membrane Permeable-Phenotype (%) [9]: 13%
Population Mitochondria Different-Phenotype (%) [9]: 75%
Population Mitotic Cells (%) [9]: 27%
Population Normal (%) [9]: 88%
Population Pyknosed Nuclei (%) [9]: 52%
Population Tubulin-Different-Phenotype (%) [9]: 88%
Total Cell Count [9]: 193
Population Apoptotic (%) [10]: 66%
Population Fragmented Nuclei (%) [10]: 25%
Population Healthy Nuclei (%) [10]: 30%
Population Hoechst High Intensity Objects (%) [10]: 20%
Population Membrane Permeable-Phenotype (%) [10]: 91%
Population Mitochondria Different-Phenotype (%) [10]: 83%
Population Mitotic Cells (%) [10]: 33%
Population Normal (%) [10]: 80%
Population Pyknosed Nuclei (%) [10]: 45%
Population Tubulin-Different-Phenotype (%) [10]: 91%
Total Cell Count [10]: 50
